# Legend:
# [1] = Clinical single-dose pharmacokinetics of semaglutide in plasma; type: in vivo, human; details: T2DM, single s.c. dose 0.5 mg semaglutide
# Outline: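 Same crossover design in T2DM adults: single s.c. dose of 1 mg/mL (243 nmol/mL) product, 6–9 week washout. EDTA plasma drawn pre-dose to 840 h (35 days), kept on ice 10 min, spun 1500g 10 min 4 °C, stored −20 °C. Measured by validated LC-MS/MS. Log-transformed Cmax analysed by linear normal model with treatment, period and participant as fixed effects.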
# [2] = Safety in the clinical study; type: in vivo, human; details: for AEs of severity Mild, % / AEs of severity Moderate, % / AEs of severity Severe, % / AEs with outcome Recovered/resolved, % / AEs with outcome Recovering/resolving, % / AEs with relationship to study product Possible, % / AEs with relationship to study product Probable, % / AEs with relationship to study product Unlikely, % / Decreased appetite, % / Gastrointestinal disorders (SOC), % / General disorders and administration site conditions (SOC), % / Headache, % / Metabolism and nutrition disorders (SOC), % / Nausea, % / Nervous system disorders (SOC), % / Serious AEs, % / Vomiting, % / Treatment emergent AEs, %: percent of individuals; for Overall tolerability in the clinical study: T2DM
# Outline: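 Adverse events and hypoglycaemia recorded continuously; treatment-emergent if from dosing to 35 days post-dose. Hypoglycaemia was BG-confirmed (BG < 2.8 mmol/L, i.e. PG < 3.1 mmol/L) or severe (needing assistance). Antibody samples taken pre-dose and at days 14, 28 and 35; validated assays. Anti-icodec-positive samples tested for human insulin cross-reactivity. Descriptive statistics.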
# [3] = insulin-naïve T2DM, phase 3 ONWARDS 1 and 3; cited from earlier work
# [4] = Clinical single-dose pharmacokinetics of insulin icodec in serum; type: in vivo, human; details: T2DM, single s.c. dose 175 U icodec
# Outline: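 T2DM adults (18–64 y, metformin ± one OAD, 80–120 kg, HbA1c 6.0–8.5%) in a randomised, double-blind, three-period crossover. Single s.c. dose of 700 U/mL product; washout 6–9 weeks. Serum sampled pre-dose to 840 h, clotted 30 min at RT, spun 1500g 10 min 4 °C, stored −20 °C; validated LOCI. Log Cmax fitted by linear model (treatment, period, participant fixed); tmax descriptive.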
# [5] = number of events, treatment emergent
compound,measurement,setting,value
"CC[C@H](C)[C@H](NC(=O)[C@H](Cc1ccccc1)NC(=O)[C@H](CCC(=O)O)NC(=O)[C@H](CCCCNC(=O)COCCOCCNC(=O)COCCOCCNC(=O)CC[C@H](NC(=O)CCCCCCCCCCCCCCCCC(=O)O)C(=O)O)NC(=O)[C@H](C)NC(=O)[C@H](C)NC(=O)[C@H](CCC(N)=O)NC(=O)CNC(=O)[C@H](CCC(=O)O)NC(=O)[C@H](CC(C)C)NC(=O)[C@H](Cc1ccc(O)cc1)NC(=O)[C@H](CO)NC(=O)[C@H](CO)NC(=O)[C@@H](NC(=O)[C@H](CC(=O)O)NC(=O)[C@H](CO)NC(=O)[C@@H](NC(=O)[C@H](Cc1ccccc1)NC(=O)[C@@H](NC(=O)CNC(=O)[C@H](CCC(=O)O)NC(=O)C(C)(C)NC(=O)[C@@H](N)Cc1cnc[nH]1)[C@@H](C)O)[C@@H](C)O)C(C)C)C(=O)N[C@@H](C)C(=O)N[C@@H](Cc1c[nH]c2ccccc12)C(=O)N[C@@H](CC(C)C)C(=O)N[C@H](C(=O)N[C@@H](CCCNC(=N)N)C(=O)NCC(=O)N[C@@H](CCCNC(=N)N)C(=O)NCC(=O)O)C(C)C [Semaglutide, semaglutide]","Maximum concentration after single dose (Cmax,SD,Semaglutide), LS mean","[1]; plasma, LS mean, N 30/28",0.008 µM
same,"Median time to maximum semaglutide concentration after single dose (tmax,SD,Semaglutide)",[1]; median,84 h
same,Participants positive for anti-semaglutide antibodies,[2]; assessed following IcoSema administration,No participants were positive
same,"AEs of severity Mild, %",[2]; treatment emergent,(57.1) %
same,"AEs of severity Moderate, %",[2]; treatment emergent,(17.9) %
same,"AEs of severity Severe, %",[2]; treatment emergent,(0.0) %
same,"AEs with outcome Recovered/resolved, %",[2]; treatment emergent,(60.7) %
same,"AEs with outcome Recovering/resolving, %",[2]; treatment emergent,(0.0) %
same,"AEs with relationship to study product Possible, %",[2]; treatment emergent,(28.6) %
same,"AEs with relationship to study product Probable, %",[2]; treatment emergent,(42.9) %
same,"AEs with relationship to study product Unlikely, %",[2]; treatment emergent,(21.4) %
same,"Decreased appetite, %",[2]; treatment emergent,(17.9) %
same,"Gastrointestinal disorders (SOC), %",[2]; treatment emergent,(42.9) %
same,"General disorders and administration site conditions (SOC), %",[2]; treatment emergent,(14.3) %
same,"Headache, %",[2]; treatment emergent,(7.1) %
same,"Metabolism and nutrition disorders (SOC), %",[2]; treatment emergent,(21.4) %
same,"Nausea, %",[2]; treatment emergent,(21.4) %
same,"Nervous system disorders (SOC), %",[2]; treatment emergent,(17.9) %
same,"Serious AEs, %",[2]; treatment emergent,(0.0) %
same,"Vomiting, %",[2]; treatment emergent,(7.1) %
same,"Treatment emergent AEs, %",[2]; until 35 days after dosing,(60.7) %
same,Overall tolerability in the clinical study,[2]; single s.c. dose,well-tolerated
insulin degludec,Rate of clinically significant or severe hypoglycaemia,[3],< 1 episode per patient-year of exposure
insulin icodec,"Maximum concentration after single dose (Cmax,SD,Icodec), LS mean","[4]; serum, LS mean, N 30/28",0.095 µM
same,"Median time to maximum icodec concentration after single dose (tmax,SD,Icodec)",[4]; median,24 h
same,Treatment-emergent BG confirmed hypoglycaemic episodes,"[2]; BG < 2.8 mmol/L, PG < 3.1 mmol/L, single s.c. dose, until 35 days after dose",three
same,Participants positive for anti-icodec antibodies at least once during the study,[2]; assessed following IcoSema and icodec administration,13 participants
same,"AEs of severity Mild, E",[2]; [5],23
same,"AEs of severity Moderate, E",[2]; [5],6
same,"AEs of severity Severe, E",[2]; [5],1
same,"AEs with outcome Recovered/resolved, E",[2]; [5],30
same,"AEs with outcome Recovering/resolving, E",[2]; [5],0
same,"AEs with relationship to study product Possible, E",[2]; [5],14
same,"AEs with relationship to study product Probable, E",[2]; [5],4
same,"AEs with relationship to study product Unlikely, E",[2]; [5],12
same,"Decreased appetite, E",[2]; [5],3
same,"Gastrointestinal disorders (SOC), E",[2]; [5],5
same,"General disorders and administration site conditions (SOC), E",[2]; [5],2
same,"Headache, E",[2]; [5],5
same,"Metabolism and nutrition disorders (SOC), E",[2]; [5],3
same,"Nausea, E",[2]; [5],0
same,"Nervous system disorders (SOC), E",[2]; [5],5
same,"Serious AEs, E",[2]; [5],1
same,"Vomiting, E",[2]; [5],0
same,"Treatment emergent AEs, E","[2]; number of events, until 35 days after dosing",30
same,Participants positive for anti-icodec antibodies cross-reacting to human insulin at least once,[2]; of the anti-icodec antibody positive participants,12 participants
same,"AEs of severity Mild, %",[2]; treatment emergent,(42.9) %
same,"AEs of severity Moderate, %",[2]; treatment emergent,(17.9) %
same,"AEs of severity Severe, %",[2]; treatment emergent,(3.6) %
same,"AEs with outcome Recovered/resolved, %",[2]; treatment emergent,(53.6) %
same,"AEs with outcome Recovering/resolving, %",[2]; treatment emergent,(0.0) %
same,"AEs with relationship to study product Possible, %",[2]; treatment emergent,(28.6) %
same,"AEs with relationship to study product Probable, %",[2]; treatment emergent,(10.7) %
same,"AEs with relationship to study product Unlikely, %",[2]; treatment emergent,(32.1) %
same,"Decreased appetite, %",[2]; treatment emergent,(10.7) %
same,"Gastrointestinal disorders (SOC), %",[2]; treatment emergent,(14.3) %
same,"General disorders and administration site conditions (SOC), %",[2]; treatment emergent,(7.1) %
same,"Headache, %",[2]; treatment emergent,(14.3) %
same,"Metabolism and nutrition disorders (SOC), %",[2]; treatment emergent,(10.7) %
same,"Nausea, %",[2]; treatment emergent,(0.0) %
same,"Nervous system disorders (SOC), %",[2]; treatment emergent,(14.3) %
same,"Serious AEs, %",[2]; treatment emergent,(3.6) %
same,"Vomiting, %",[2]; treatment emergent,(0.0) %
same,"Treatment emergent AEs, %",[2]; until 35 days after dosing,(53.6) %
same,Overall tolerability in the clinical study,[2]; single s.c. dose,well-tolerated
same,Rate of clinically significant or severe hypoglycaemia,[3],< 1 episode per patient-year of exposure
